# Screening results: PubChem BioAssay, several laboratories
# This is a sample that favours compounds with a hit; in the whole collection about 1.1% have one here.
# proCasp3 act: procaspase-3 (human) activation; P42574; recombinant procaspase-3 D3A, Ac-DEVD-pNA absorbance 405 nm; activation, % at 8.5 µM; actives 0.11% (n = 330,000);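 active = activation above the mean of all tested compounds plus 3 SD, cut at about 21% in these data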;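 note: 0% = DMSO alone and 100% = DMSO wells spiked with extra 5 µM PC-3 D3A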
#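 Evaluation: percent activation relative to control range; Material: Procaspase-3 D3A mutant, all three cleavage aspartates alanine; Compound: single dose, 8.5 µM nominal compound, 0.8% DMSO; Replication: one well per compound; Signal: absorbance at 405 nm, 0 and 120 min; Schedule: 1 h preincubation plus 2 h reaction at 25 °C.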
# aDG glyco up: increases alpha dystroglycan glycosylation; activation, % at 10 µM; Pro5-aDG cells, alpha-DG glycosylation AlphaScreen (IIH6); 0% Pro5, 100% B10-LARGE cell signal; actives 0.22% (n = 360,000); AID 624168;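 active = activation of at least 8% versus controls, or a plate z-score of at least 8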;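 note: Pro5 are CHO cells carrying HIG-tagged alpha-DG that lacks glycosylation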
# procasp7 counter: counter-screen for procaspase-3 activators: activators of human procaspase-7; P55210; recombinant procaspase-7, Ac-DEVD-pNA absorbance 405 nm; D23A/D198A/D206A triple mutant, cannot self-cleave; scale: DMSO 0, 5 µM enzyme 100; activation, % at 8.5 µM; actives 0.093% (n = 330,000); AID 463210;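 active = percent activation above the screen-wide mean plus 3 SD, cut at about 25% in these data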
#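 Assay system: Uncleavable procaspase-7 mutant enzyme / Input: 2 µM procaspase-7 mutant as dispensed / Dosing: single nominal 8.5 µM compound dose, 0.8% DMSO final / Timing: 1 h enzyme–compound preincubation and 2 h substrate reaction, both 25 °C / Detection: p-Nitroaniline absorbance at 405 nm, read at 0 and 120 min / Replication: singlicate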
# CaV13 FRET inh: Primary screen for inhibitors of IQ motif and Ca2+-dependent inactivation inhibitor domain binding in CACNA1D, Förster resonance energy transfer in living cells, …; HEK cells, CFP/YFP FRET ICDI-IQ, plate reader, 10 min; percent FRET-ratio fall versus neutral wells; inhibition, % at 12.3 µM; actives 0.098% (n = 340,000);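 active = mean replicate inhibition of at least 30% and at least 1% of replicates passing that level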;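 note: 0% = median of the neutral control wells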
# T cell modulator: T cell immune modulation candidate; 2C CD8+ T cell-vesicle binding, flow cytometry; hits give low values; response (vesicle binding), % at 7 µM; actives 0.068% (n = 330,000); AID 2052;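 active = response, share of CD8 T cells binding vesicles, and their 90th percentile fluorescence all below set limits, cut at about 80% in these data, passing the limit was not always enough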;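 note: values below 100% mean blocked vesicle binding to the CD8+ T cells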
#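 Benchmarks: naked versus QL9-loaded vesicles / Assay system: purified 2C TCR transgenic mouse naive CD8+ T cells / Technique: high-throughput flow cytometry with anti-B7-1 and anti-CD8 staining / Timing: Cell–vesicle co-incubation 1.5 h at 37 °C, staining 20 min on ice / Read-out: percent CD8+ FL2 mean versus row control / Probe or stimulus: QL9-loaded Drosophila micro-vesicles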
# GRK2 aptamer HTS: inhibitors of human GRK2 displacing RNA aptamer; P25098; bead flow cytometry, FAM-aptamer displacement from GRK2; inhibition of aptamer binding, % at 10 µM; actives 0.59% (n = 330,000); AID 488847;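 active = inhibition of aptamer binding above 40%, roughly 3 SD of noise, on plates passing a quality check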;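 note: median bead fluorescence of bound FAM aptamer so fluorescent compounds give negative values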
# Target sequence (P25098 whole entry, looked up): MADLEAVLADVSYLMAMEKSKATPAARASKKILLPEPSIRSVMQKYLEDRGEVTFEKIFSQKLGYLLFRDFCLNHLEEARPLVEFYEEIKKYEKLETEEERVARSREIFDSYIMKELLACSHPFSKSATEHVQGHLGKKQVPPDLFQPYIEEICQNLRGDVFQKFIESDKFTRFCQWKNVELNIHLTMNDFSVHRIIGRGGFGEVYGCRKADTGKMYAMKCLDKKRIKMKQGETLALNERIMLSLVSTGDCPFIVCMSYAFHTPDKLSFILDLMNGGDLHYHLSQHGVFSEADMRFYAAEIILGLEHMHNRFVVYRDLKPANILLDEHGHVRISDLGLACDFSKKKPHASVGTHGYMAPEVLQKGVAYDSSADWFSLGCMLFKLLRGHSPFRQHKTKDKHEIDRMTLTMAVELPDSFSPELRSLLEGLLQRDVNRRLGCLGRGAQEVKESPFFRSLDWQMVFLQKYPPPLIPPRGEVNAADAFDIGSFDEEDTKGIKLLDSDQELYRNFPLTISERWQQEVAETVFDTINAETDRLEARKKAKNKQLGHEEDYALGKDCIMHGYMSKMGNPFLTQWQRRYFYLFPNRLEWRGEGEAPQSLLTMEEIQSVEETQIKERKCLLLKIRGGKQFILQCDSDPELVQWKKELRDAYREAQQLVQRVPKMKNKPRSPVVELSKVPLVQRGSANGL
# GRK2 CP1: human GRK2 inhibition confirmation, cherry pick 1. shares compounds with GRK2 aptamer HTS. bead-bound GRK2, FAM-aptamer displacement, flow cytometry. aptamer displacement, % at 10 µM. actives 4% (n = 2,000). AID 504451;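 active = aptamer displacement above 40%, near three times the noise of non-fluorescent compounds, on plates passing quality checks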;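 note: negative values mostly reflect intrinsic compound fluorescence rather than true enhancement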
# Aptamer quench: fluorescent aptamer quenching in GRK2 counter-screen dose response | Fluorescent RNA aptamer beads, flow cytometry; hits give high values | fluorescence change (kMESF span), kMESF (concentration not given with the values) | shares compounds with GRK2 aptamer HTS | 110 tested, under 10 active;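 active = compounds whose bead fluorescence drops by more than 37 kMESF across the dose range, marking them as dye quenchers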
# FAM quench CP1: quenches fluorescent RNA aptamer, GRK2 hit artifact; shares compounds with GRK2 aptamer HTS; Carboxyfluorescein RNA aptamer on beads, flow cytometry quenching; hits give low values; fluorescence response (% of DMSO), % at 10 µM; 2,000 tested, under 10 active;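 active = compounds that quench the bead-bound fluorescent RNA probe, cutting fluorescence to under half of the solvent control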;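 note: counterscreen run without GRK2 so only probe quenching by compound is measured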
# GRK2 CP2: confirmation of human GRK2 inhibitors binding RNA aptamer site; shares compounds with GRK2 aptamer HTS; bead-bound GRK2, FAM-aptamer displacement, flow cytometry; inhibition of aptamer binding, % at 10 µM; 360 tested, under 10 active;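 active = inhibition of aptamer binding above 40%, about triple the noise seen with nonglowing compounds, on plates passing quality control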;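 note: negative values mostly come from compounds that fluoresce themselves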
# FAM quench CP2: quenches fluorescent RNA aptamer, GRK2 hit artifact; shares compounds with GRK2 aptamer HTS; AID 588494; 360 tested, under 10 active; fluorescence response vs DMSO, % at 10 µM; carboxyfluorescein RNA aptamer beads, flow cytometry quenching; hits give low values;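 active = response vs DMSO under 50%, meaning signal dropped by over half, treated as fluorescence quencher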;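 note: labelled aptamer on streptavidin beads without GRK2 as a quench counter-screen; 100% = bead fluorescence of DMSO wells and lower means quenching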
# FAM quench DR: counter-screen for GRK2 aptamer binding inhibitors: aptamer fluorescence quenching | shares compounds with GRK2 aptamer HTS | Bead-bound FAM RNA aptamer fluorescence quenching, flow cytometry; hits give low values | fluorescence ratio to DMSO, % at 11.1 µM | 35 tested, under 10 active;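 active = compounds that dim the fluorescent label, raw bead signal shifting by over 33 units between lowest and highest dose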
# The depositor's hits bear a star; i = inactive; · = no result given.
SMILES,proCasp3 act,aDG glyco up,procasp7 counter,CaV13 FRET inh,T cell modulator,GRK2 aptamer HTS,GRK2 CP1,FAM quench CP1,others
CC(C)c1nnc(NC(=O)c2cccs2)s1,12.7,0.1,-2.1,-4.9,409.0,44.0*,-2.9,97.7,
COC(=O)c1cc2c(c3c4cc(C)ccc4n(S(=O)(=O)c4ccc(OC)cc4)c13)C(=O)N(C)C2,·,·,·,-10.0,·,·,·,·,
CCOC(=O)C1CCCCN1Cc1ccc(F)cc1 (stereo not drawn),-5.2,0.2,8.5,-9.1,358.6,75.0*,-0.5,102.2,
Cn1ccnc1C1CCCCN1Cc1nc(Cc2cccc(C(F)(F)F)c2)no1 (stereo not drawn),6.4,0.2,1.4,-4.4,308.3,0.0,-0.5,101.0,
COc1ccc(N=Cc2c(O)c3ccccc3oc2=O)cc1,8.9,0.0,11.5,-14.7,708.5,0.0,·,·,
COc1cc(/C=C/C(=O)NCC2CCCCC2)cc(OC)c1OC,2.9,0.0,8.9,-2.2,116.9,63.0*,-0.4,106.0,
COc1ccc(-c2cccc(-c3nc4ccc(Cl)cn4c3NC3CCCCC3)c2)cc1,-1.0,0.1,5.5,-9.7,311.7,0.0,·,·,
CCN1CCN(C(=O)NC2CCCCC2)CC1,-5.0,0.2,14.0,-20.7,537.9,0.0,·,·,
COc1ccccc1NC(=O)CC1CCCC1,1.6,-0.1,6.4,-4.3,765.8,61.0*,-3.5,104.8,
CCCCN(C(=O)CCC(=O)Nc1cc(C)on1)C(C(=O)NC1CCCC1)c1ccccc1OCC (stereo not drawn),-5.0,0.0,-10.8,-7.4,236.8,2.0,·,·,
COc1ccc(S(=O)(=O)CCC(=O)N(C)c2ccc(OC)cc2OC)cc1,3.0,0.0,-2.3,-5.1,503.0,2.0,·,·,GRK2 CP2=17.0;FAM quench CP2=101.0
O=C(NCc1ccccc1)[C@H]1CCCN1C(=O)[C@H]1CCCN1C(=O)c1cccc(F)c1,·,·,·,-4.2,·,·,·,·,
Cc1cccc(S(=O)(=O)Nc2cc(Cl)ccc2N2CCOCC2)c1,1.9,-0.1,4.4,-4.7,493.3,81.0*,-2.4,106.4,
Cc1ccc2nc(SCC(=O)Nc3cccc(F)c3)nc(=O)n2c1,5.4,0.8,0.5,-5.2,303.7,100.0*,0.6,98.8,
COc1ccc(OC)c(N=Cc2c(O)c3ccccc3oc2=O)c1,13.9,-0.1,9.2,-20.6,172.5,0.0,·,·,
O=C(Cc1ccc(-n2cccc2)cc1)NC1CCCCC1,-4.0,-0.1,2.3,-7.3,189.2,45.0*,-2.0,94.7,
CCOc1ccc(CCNC(=O)C2CC(C)=CCC2C(=O)O)cc1OCC (stereo not drawn),1.3,0.1,15.4,-20.4,194.1,66.0*,53.0*,98.4,Aptamer quench=4.1
C#CCN(C[C@H]1[C@H](OC(=O)Nc2c(C)noc2C)[C@H](OC(=O)Nc2c(C)noc2C)CN(C(=O)OC(C)C)N1C(=O)OC(C)C)S(=O)(=O)c1ccc(C)cc1,·,·,·,-7.1,·,·,·,·,
O=C(O)Cc1ccc(-n2cccc2)cc1,-11.9,-0.2,-8.4,13.3,454.1,99.0*,99.0*,120.8,Aptamer quench=9.5;FAM quench DR=98.0
CCC(CO)Nc1ccc(-c2n[nH]c(=O)c3ccccc23)cc1[N+](=O)[O-] (stereo not drawn),-5.3,0.0,-1.5,-2.4,274.7,60.0*,·,·,GRK2 CP2=-2.8;FAM quench CP2=105.0
COc1cc(CNc2cccc3c2S(=O)(=O)N([C@H](C)c2ccccc2)C[C@@H](COCc2ccccc2)O3)cc(OC)c1OC,·,·,·,-5.2,·,·,·,·,
CCn1c(CNC(=O)C(C)(C)C)nc2ccccc21,2.5,0.6,1.1,-4.1,576.0,0.0,·,·,
COC(=O)[C@]12C[C@H](CC(=O)N3CCN(C(=O)C4CC4)CC3)C(=O)N(CCC3=CCCCC3)C1=C[C@H](C(C)(C)C)O[C@@H]2C,·,·,·,-6.4,·,·,·,·,
CC(NC(=O)C1CCN(C(=O)c2ccc(F)cc2)CC1)c1ccc(S(N)(=O)=O)cc1 (stereo not drawn),-2.7,0.4,-0.8,-6.1,444.9,1.0,·,·,
Cn1c(SCC(=O)Nc2ccc(NC(=O)c3ccccc3F)cc2)nnc1-c1ccncc1,-3.0,0.1,-9.1,·,158.9,0.0,·,·,
SMILES,proCasp3 act,aDG glyco up,procasp7 counter,CaV13 FRET inh,T cell modulator,GRK2 aptamer HTS,GRK2 CP1,FAM quench CP1,others
Cc1cc(C(=O)N2CCN(c3ccc(C(F)(F)F)cn3)CC2)c(C)o1,-2.4,0.1,-2.5,-20.0,445.9,0.0,·,·,
CCOC(=O)C1=CNS(=O)(=O)NC1c1ccc2ccccc2c1 (stereo not drawn),-2.4,-0.1,3.5,-10.9,·,0.0,·,·,
O=C(Nc1cccnc1)c1ccccc1Cl,-4.9,-0.1,0.6,-11.0,117.6,81.0*,-1.9,97.4,
CC(=O)c1ccc(NC(=O)c2cccc(N3C(=O)c4ccccc4C3=O)c2)cc1,5.5,-0.3,10.4,·,207.3,48.0*,·,·,GRK2 CP2=-254.4;FAM quench CP2=101.0
Cc1cccc(C(=O)O/N=C(\N)c2ccc(Cl)cc2)c1,17.4,0.1,16.3,-19.9,236.0,11.0,-1.8,99.9,
COc1ccc2c(c1)C=C(CN1CCC(CO)(CCc3ccccc3)CC1)CO2,6.9,-0.2,-2.0,1.6,314.0,0.0,·,·,
COc1ccc(C(=O)NCC2CCN(C(=O)C(=O)c3cccs3)CC2)c(OC)c1,·,·,·,-9.8,·,·,·,·,
COc1ccc(S(=O)(=O)N2CCCc3nc(-c4ccc(Br)cc4)ccc32)cc1,·,·,·,-8.6,·,·,·,·,
O=C1CN(C(=O)c2ccccc2F)c2ccccc2N1,4.0,0.0,-7.3,-5.0,789.1,48.0*,1.3,96.4,
COc1cc(OC)cc(C(=O)Nc2ncn[nH]2)c1,4.2,-0.3,11.3,-7.2,i,77.0*,-5.3,100.8,
CCc1c(C)nc2ncnn2c1N1CCCC(C(=O)NCc2cccs2)C1 (stereo not drawn),5.3,0.0,7.9,-4.5,163.0,51.0*,-0.4,99.2,
